Experimental data pooled from the literature.
Compare with care: the assays were run in different laboratories.
Target: Serine/threonine-protein kinase PLK3 (PLK3, Homo sapiens, UniProt Q9H4B4)

| Compound | test | conditions | remaining binding [%] |
| --- | --- | --- | --- |
| CN(C)c1nccc(-c2cnc3ncccn23)n1 | binding | 1 µM | 66 |
| O=C(NCCCN1CCOCC1)c1ccc(Nc2ncc(Cl)c(-c3ccc(Cl)s3)n2)cc1 | binding, competition with immobilised ligand | 1 µM | 7.8 |
| COCCOc1nc(-c2ccc(Cl)nc2)nc2c1CN(C(=O)c1ncn3ccccc13)CC2 | cell-free assay, competition with immobilised ligand | 0.1 µM | 100 |
| FC(F)(F)Oc1cccc(-c2cnc3ccc(-c4ccncc4)nn23)c1 | cell-free assay, competition with immobilised ligand | 5 µM | 63 |
| COc1ccc2cc(OCC3(C(=O)O)CN(C(=O)c4ccc(F)cc4)C3)ccc2c1 | cell-free assay, competition with immobilised ligand | 1 µM | 95 |
| CN(C)c1ncc(F)c(-c2cnn3ncccc23)n1 | binding | 1 µM | 79 |
| C[C@@H]1CN(c2ccc3ncc(-c4ccc5[nH]nc(C6CC6)c5c4)n3n2)C[C@H](C)O1 | binding, competition with immobilised ligand | 0.5 µM | 98 |
| C[C@@H]1CCN(c2nccc(-c3cnn4ncccc34)n2)C1 | binding | 1 µM | 88 |
| CCN1CCN(Cc2ccc(C(=O)Nc3ccc(C)c(Oc4ccc5c(c4)CC(=O)N5)c3)cc2C(F)(F)F)CC1 | binding, competition with immobilised ligand | 1 µM | 100 |
| O=C(O)c1cc(-c2ccc(C3CCNCC3)cc2)c2ccc(-c3ccc(C(F)(F)F)cc3)cc2c1 | cell-free assay, competition with immobilised ligand | 1 µM | 100 |
| O=C(NCC1CCOCC1)c1n[nH]cc1NC(=O)c1c(F)cccc1F | binding, competition with immobilised ligand | 1 µM | 89 |
| CN(C)c1nccc(-c2cnn3ncccc23)n1 | binding | 1 µM | 83 |
| COc1cnc(Nc2cccc(S(N)(=O)=O)c2)nc1N1CCN(c2ccccc2)CC1 | binding, competition with immobilised ligand | 1 µM | 95 |
| O=C(NCCCN1CCOCC1)c1ccc(Nc2nccc(-c3cc4ccccc4s3)n2)cc1 | binding, competition with immobilised ligand | 1 µM | 42 |
| N[C@H]1CCN(c2nccc(-c3cnn4ncccc34)n2)C1 | binding | 1 µM | 83 |
| c1cncc(-c2cccc(Nc3nccc(NC4CCCCC4)n3)c2)c1 | binding, competition with immobilised ligand | 10 µM | 78 |
| C[C@@H]1CN(c2cc(-c3n[nH]c4ccc(OC5(C)CC5)cc34)ncn2)C[C@H](C)O1 | cell-free assay, competition with immobilised ligand | 0.1 µM | 84 |
| Cc1cnc(Nc2ccc(C(=O)N3CCC(N4CCCC4)CC3)cc2)nc1-c1cc2ccccc2s1 | binding, competition with immobilised ligand | 1 µM | 42 |
| C[C@H](NC(=O)c1cnc2n1[C@](C)(Cc1ccc(C#N)cc1)C(=O)N2c1cc(Cl)c(F)c(Cl)c1)C(=O)NC1(c2ccccn2)CC1 | cell-free assay, competition with immobilised ligand | 1 µM | 81 |
| CNC(=O)[C@@H]1CC[C@@H](n2c(-c3ccc4cnccc4c3)nc3ccc(C(=O)NCc4cccc(C(N)=O)c4)cc32)C1 | binding, competition with immobilised ligand | 1 µM | 100 |
| CC(=O)N1CCC(c2ccc(C(=O)NC3=NCCN3)cc2C(F)(F)F)CC1 | cell-free assay, competition with immobilised ligand | 1 µM | 78 |
| CN(CCCC(F)(F)F)c1nccc(-c2cnn3ncccc23)n1 | binding | 1 µM | 100 |
| NS(=O)(=O)c1cc(NC(=O)Cc2ccccc2)ccc1Oc1cccc(Cl)c1 | cell-free assay, competition with immobilised ligand | 1 µM | 87 |
| Nc1ncc2c(n1)-c1c([nH]c3ccc(C#CC4CC4)cc13)CCCC2 | binding, competition with immobilised ligand | 1 µM | 99 |
